≈ marks a conversion by molar mass, not a printed value.
Assays:
[1] = Compound was tested for antiviral activity in HeLa Cell cultures, against herpes simplex virus type 1 (HSV-1); type: organism-based; conditions: human alphaherpesvirus 1, HeLa cell cultures; read-out: Tox50
Outline: (§1)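 HeLa cells grown to confluency in petri dishes, then infected (or mock-infected) with HSV-1 at 0.5 PFU/cell. Test compound added at a range of concentrations.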

[2] = system: Human alphaherpesvirus 1; experiment: Compound was tested for antiviral activity in HeLa Cell cultures, against herpes simplex virus type 1 (HSV-1), cytopathic effect induced by the virus (CPE); type: functional; outline: as §1
[3] = Compound was tested for antiviral activity in HeLa Cell cultures, against vesicular stomatitis virus (VSV); type: ADME, organism-based; conditions: read-out: Tox50
Outline: (§2)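 HeLa cells grown to confluency in petri dishes, then infected (or mock-infected) with VSV at 0.01 PFU/cell. Test compound added at a range of concentrations.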

[4] = system: Vesicular stomatitis virus; experiment: Compound was tested for antiviral activity in HeLa Cell cultures, against vesicular stomatitis virus (VSV), cytopathic effect induced by the virus (CPE); type: functional; outline: as §2
[5] = system: Vesicular stomatitis virus; experiment: Compound was tested for antiviral activity in HeLa Cell cultures, against vesicular stomatitis virus (VSV) expressed as cytopathic effect induced by the virus (CPE); type: functional; outline: as §2
[6] = Compound was tested for antiviral activity in HeLa Cell cultures against herpes simplex virus type 1 (HSV-1); type: organism-based; conditions: human alphaherpesvirus 1, HeLa cell cultures; read-out: Tox50; outline: as §1
[7] = Compound was tested for antiviral activity in HeLa Cell cultures against vesicular stomatitis virus (VSV); type: ADME, organism-based; conditions: read-out: Tox50; outline: as §2
[8] = system: Human alphaherpesvirus 1; experiment: Compound was tested for antiviral activity in HeLa Cell cultures, against herpes simplex virus type 1 (HSV-1) expressed as cytopathic effect induced by the virus (CPE); type: functional; outline: as §1

Row | Compound | CC50 [1] | CPE50 [2] | CC50 [3] | CPE50 [4] | CPE50 [5] | CC50 [6] | CC50 [7] | CPE50 [8]
1 | Cc1c(C(N)=O)ncn1[C@@H]1C[C@H](O)[C@@H](CO)O1 | > 200 µg/mL | >200 µg/mL | > 400 µg/mL | 150 µg/mL | – | – | – | –
2 | Cc1c(C(N)=O)ncn1[C@H]1C[C@H](O)[C@@H](CO)O1 | – | – | – | – | 150 µg/mL | 300 µg/mL (≈ 1240 µM) | > 400 µg/mL | 150 µg/mL
3 | Cc1[nH]cnc1C(N)=O | > 200 µg/mL | >200 µg/mL | – | – | – | – | – | –
4 | Cc1c(C(N)=O)ncn1COCCO | > 200 µg/mL | >200 µg/mL | > 200 µg/mL | 180 µg/mL | – | – | – | –
5 | Cc1c(C(N)=O)ncn1C1O[C@H](CO)[C@@H](O)[C@H]1O (some centres not stated) | > 400 µg/mL | 75 µg/mL | > 400 µg/mL | 125 µg/mL | – | – | – | –
6 | NC(=O)c1ncn([C@@H]2O[C@H](CO)[C@@H](O)[C@H]2O)n1 [RIBAVIRIN] | 400 µg/mL (≈ 1640 µM) | 75 µg/mL | 400 µg/mL (≈ 1640 µM) | 15 µg/mL | – | – | – | –

From ChEMBL document CHEMBL1123091, “Synthesis and antiviral evaluation of nucleosides of 5-methylimidazole-4-carboxamide” (J Med Chem, 1985)
